Measurements from ChEMBL document CHEMBL1287649, “Synthesis and anti-tubercular and antimicrobial activities of some 2r,4c-diaryl-3-azabicyclo[3.3.1]nonan-9-one N-isonicotinoylhydrazone derivatives” (2010).
In brackets after ≈: the same amount, converted by molar mass. Activity calls are given as the source filed them. The calls are words filed in the database; no cut-off is given here.

Tests used:
[1] = tested on: Mycobacterium tuberculosis; test: Antitubercular activity against Mycobacterium tuberculosis H37Rv ATCC 27294 assessed as reduction of relative light unit at 1 ug/ml after 72 hrs by luciferase reporter phage assay relative to control; assay type: functional, H37Rv ATTC 27294; design: scale not given: the % may be the effect or the level left
Method in brief: (§1)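 Luciferase reporter phage assay. Luminescence (RLU) integrated for 10 s on a luminometer, in duplicate per sample and averaged. Percent RLU reduction calculated against untreated control. Run repeated if the control mean RLU was below 1000.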

[2] = tested on: Mycobacterium tuberculosis; test: Antitubercular activity against Mycobacterium tuberculosis H37Rv ATCC 27294 assessed as reduction of relative light unit at 2 ug/ml after 72 hrs by luciferase reporter phage assay relative to control; assay type: functional, H37Rv ATTC 27294; design: scale not given: the % may be the effect or the level left; method in brief: as §1
[3] = tested on: Bacillus subtilis; test: Antibacterial activity against Bacillus subtilis NCIM 2439 at 200 ug/ml after 24 hrs by twofold serial dilution method; assay type: functional, organism-based
[4] = tested on: Klebsiella pneumoniae; test: Antibacterial activity against Klebsiella pneumoniae at 200 ug/ml after 24 hrs by twofold serial dilution method; assay type: functional, organism-based
[5] = tested on: Escherichia coli; test: Antibacterial activity against Escherichia coli NCIM 2345 at 200 ug/ml after 24 hrs by twofold serial dilution method; assay type: functional, organism-based
[6] = tested on: Staphylococcus aureus; test: Antibacterial activity against Staphylococcus aureus NCIM 2492 after 24 hrs by twofold serial dilution method; assay type: functional; settings: NCIM 2492, 24 h
Method in brief: (§2)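 Two-fold serial dilution in nutrient broth; compounds from 1 mg mL^-1 DMSO stocks, 0.2 mL into 1.8 mL seeded broth, then six serial dilutions. Inoculum from 24-h nutrient agar cultures grown at 37 ± 1 °C, final 10⁵ cfu mL^-1, pH 7.4 ± 0.2. Incubated at 37 ± 1 °C. MIC read visually after 24 h. Seeded-broth and solvent controls included.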

[7] = tested on: Pseudomonas aeruginosa; test: Antibacterial activity against Pseudomonas aeruginosa NCIM 2035 after 24 hrs by twofold serial dilution method; assay type: functional; settings: NCIM 2035, 24 h; method in brief: as §2
[8] = tested on: Candida albicans; test: Antifungal activity against Candida albicans-6 NCIM C27 at 200 ug/ml after 72 to 96 hrs by twofold serial dilution method; assay type: functional, organism-based
[9] = tested on: Candida albicans; test: Antifungal activity against Candida albicans NCIM C27 at 200 ug/ml after 72 to 96 hrs by twofold serial dilution method; assay type: functional, organism-based
[10] = tested on: Aspergillus niger; test: Antifungal activity against Aspergillus niger NCIM 590 after 72 to 96 hrs by twofold serial dilution method; assay type: functional
Method in brief: (§3)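 Two-fold serial dilution in Sabouraud dextrose broth; compounds from 1 mg mL^-1 DMSO stocks, 0.2 mL into 1.8 mL seeded broth, then six serial dilutions. Spores from 24-h to 7-day Sabouraud agar slants, final 1.1–1.5 × 10² cfu mL^-1, pH 7.4 ± 0.2. Incubated at 28 ± 1 °C. MIC read visually after 72–96 h. Seeded-broth and solvent controls included.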

[11] = tested on: Candida albicans; test: Antifungal activity against Candida albicans-51 NCIM C27 after 72 to 96 hrs by twofold serial dilution method; assay type: functional; method in brief: as §3
[12] = tested on: Aspergillus flavus; test: Antifungal activity against Aspergillus flavus NCIM 539 at 200 ug/ml after 72 to 96 hrs by twofold serial dilution method; assay type: functional, organism-based
[13] = tested on: Bacillus subtilis; test: Antibacterial activity against Bacillus subtilis NCIM 2439 after 24 hrs by twofold serial dilution method; assay type: functional; settings: NCIM 2439, 24 h; method in brief: as §2
[14] = tested on: Candida albicans; test: Antifungal activity against Candida albicans-6 NCIM C27 after 72 to 96 hrs by twofold serial dilution method; assay type: functional; method in brief: as §3
[15] = tested on: Candida albicans; test: Antifungal activity against Candida albicans NCIM C27 after 72 to 96 hrs by twofold serial dilution method; assay type: functional; method in brief: as §3
[16] = tested on: Aspergillus flavus; test: Antifungal activity against Aspergillus flavus NCIM 539 after 72 to 96 hrs by twofold serial dilution method; assay type: functional; method in brief: as §3
[17] = tested on: Klebsiella pneumoniae; test: Antibacterial activity against Klebsiella pneumoniae after 24 hrs by twofold serial dilution method; assay type: functional; method in brief: as §2
[18] = tested on: Escherichia coli; test: Antibacterial activity against Escherichia coli NCIM 2345 after 24 hrs by twofold serial dilution method; assay type: functional; settings: NCIM 2345, 24 h; method in brief: as §2
[19] = tested on: Pseudomonas aeruginosa; test: Antibacterial activity against Pseudomonas aeruginosa NCIM 2035 at 200 ug/ml after 24 hrs by twofold serial dilution method; assay type: functional, organism-based

Row | SMILES | Activity [1] [%] | Activity [2] [%] | Activity [3] | Activity [4] | Activity [5] | MIC [6] [µg/mL] | MIC [7] [µg/mL] | Activity [8] | Activity [9] | MIC [10] [µg/mL] | MIC [11] [µg/mL] | Activity [12] | MIC [13] [µg/mL] | MIC [14] [µg/mL] | MIC [15] [µg/mL] | MIC [16] [µg/mL] | MIC [17] [µg/mL] | MIC [18] [µg/mL] | Activity [19]
1 | O=C(N/N=C1\C2CCCC1[C@H](c1ccccc1)N[C@@H]2c1ccccc1)c1ccncc1 | 77.76 | 87.9 | inactive | inactive | inactive | 100 (≈ 244 µM) | 200 (≈ 487 µM) | inactive | inactive | 200 (≈ 487 µM) | 100 (≈ 244 µM) | inactive | – | – | – | – | – | – | –
2 | Cc1ccc([C@H]2N[C@@H](c3ccc(C)cc3)C3CCCC2/C3=N\NC(=O)c2ccncc2)cc1 | 72.03 | 82.04 | – | inactive | inactive | 200 (≈ 456 µM) | 100 (≈ 228 µM) | – | – | 100 (≈ 228 µM) | 100 (≈ 228 µM) | inactive | 200 (≈ 456 µM) | 200 (≈ 456 µM) | 100 (≈ 228 µM) | – | – | – | –
3 | C[C@@H]1[C@H](O)[C@@H](C)/C=C/C=C/C=C/C=C/C=C/C=C/C=C/[C@H](O[C@@H]2O[C@H](C)[C@@H](O)[C@H](N)[C@@H]2O)C[C@@H]2O[C@](O)(C[C@@H](O)C[C@@H](O)[C@H](O)CC[C@@H](O)C[C@@H](O)CC(=O)O[C@H]1C)C[C@H](O)[C@H]2C(=O)O [AMPHOTERICIN B] | – | – | – | – | – | – | – | – | – | 50 (≈ 54.1 µM) | 25 (≈ 27.1 µM) | – | – | 25 (≈ 27.1 µM) | 25 (≈ 27.1 µM) | 50 (≈ 54.1 µM) | – | – | –
4 | O=C(N/N=C1\C2CCCC1[C@H](c1ccc(Cl)cc1)N[C@@H]2c1ccc(Cl)cc1)c1ccncc1 | 75.61 | 85.22 | – | – | – | 50 (≈ 104 µM) | 100 (≈ 209 µM) | – | – | 100 (≈ 209 µM) | 50 (≈ 104 µM) | – | 100 (≈ 209 µM) | 100 (≈ 209 µM) | 100 (≈ 209 µM) | 200 (≈ 417 µM) | 100 (≈ 209 µM) | 50 (≈ 104 µM) | inactive
5 | O=C(N/N=C1\C2CCCC1[C@H](c1cccc(Cl)c1)N[C@@H]2c1cccc(Cl)c1)c1ccncc1 | 75.42 | 85.34 | – | – | – | 100 (≈ 209 µM) | 100 (≈ 209 µM) | – | – | 100 (≈ 209 µM) | 200 (≈ 417 µM) | – | 100 (≈ 209 µM) | 50 (≈ 104 µM) | 200 (≈ 417 µM) | 200 (≈ 417 µM) | 50 (≈ 104 µM) | 50 (≈ 104 µM) | –
6 | COc1ccc([C@H]2N[C@@H](c3ccc(OC)cc3)C3CCCC2/C3=N\NC(=O)c2ccncc2)cc1 | 73.07 | 83.02 | – | – | – | 100 (≈ 213 µM) | – | – | – | 200 (≈ 425 µM) | 100 (≈ 213 µM) | – | 200 (≈ 425 µM) | 100 (≈ 213 µM) | 200 (≈ 425 µM) | 200 (≈ 425 µM) | 200 (≈ 425 µM) | 100 (≈ 213 µM) | –
7 | NNC(=O)c1ccncc1 [ISONIAZID] | 98.42 | 98.42 | – | – | – | – | – | – | – | – | – | – | – | – | – | – | – | – | –
8 | COc1cccc([C@H]2N[C@@H](c3cccc(OC)c3)C3CCCC2/C3=N\NC(=O)c2ccncc2)c1 | 77.18 | 87.06 | – | – | – | 200 (≈ 425 µM) | 200 (≈ 425 µM) | – | – | 100 (≈ 213 µM) | 200 (≈ 425 µM) | – | 50 (≈ 106 µM) | 200 (≈ 425 µM) | 100 (≈ 213 µM) | 100 (≈ 213 µM) | 100 (≈ 213 µM) | 200 (≈ 425 µM) | –
9 | O=C(N/N=C1\C2CCCC1[C@H](c1ccc(F)cc1)N[C@@H]2c1ccc(F)cc1)c1ccncc1 | 76.63 | 86.12 | – | inactive | – | 50 (≈ 112 µM) | 100 (≈ 224 µM) | – | – | 100 (≈ 224 µM) | 50 (≈ 112 µM) | – | 50 (≈ 112 µM) | 50 (≈ 112 µM) | 50 (≈ 112 µM) | 100 (≈ 224 µM) | – | 100 (≈ 224 µM) | –
10 | CN[C@@H]1[C@H](O[C@H]2[C@H](O[C@H]3[C@H](O)[C@@H](O)[C@H](N=C(N)N)[C@@H](O)[C@@H]3N=C(N)N)O[C@@H](C)[C@]2(O)C=O)O[C@@H](CO)[C@H](O)[C@H]1O [STREPTOMYCIN] | – | – | – | – | – | 50 (≈ 86 µM) | 25 (≈ 43 µM) | – | – | – | – | – | 12.5 (≈ 21.5 µM) | – | – | – | 50 (≈ 86 µM) | 12.5 (≈ 21.5 µM) | –
11 | CC1(C)S[C@@H]2[C@H](NC(=O)Cc3ccccc3)C(=O)N2[C@H]1C(=O)O [PENICILLIN G] | – | – | – | – | – | 12.5 (≈ 37.4 µM) | 50 (≈ 150 µM) | – | – | – | – | – | 25 (≈ 74.8 µM) | – | – | – | 12.5 (≈ 37.4 µM) | 50 (≈ 150 µM) | –
